From PubChem BioAssay
HCV core dimer – HCV core protein dimerization inhibition | TR-FRET GST/Flag-core106 dimerization, 1536-well | 0.33% of 300,000 active | inhibition, % at 5 µM | AID 1899;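 active = inhibition above the mean of all tested compounds plus 3 SD, set per screening campaign, cut at about 45% in these data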
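assay system = GST-tagged and Flag-tagged HCV core protein residues 1-106 | controls = unlabelled core106 and no-GST-core106 wells | incubation = compound-protein-antibody incubation 4 h at 22.5 °C | probe or stimulus = Eu donor and XL665 acceptor anti-tag antibodies | read-out = % inhibition based on acceptor/donor emission ratio | signal = TR-FRET 671 and 617 nm emission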
HCV NS3 hel inh – inhibitors of Hepatitis C virus NS3 helicase. inhibition, % at 10.9 µM. NS3 helicase DNA unwinding, Cy5 molecular beacon fluorescence. 0.56% of 290,000 active;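 active = inhibition above the mean of all tested compounds plus 3 SD, set per campaign, cut at about 35% in these data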;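 also: 0% = DMSO wells and 100% = thioflavine S control wells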
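Measured by: Cy5 fluorescence, 0 and 60 min reads / Assay system: NS3 helicase fragment of HCV / Control set: low DMSO, high thioflavine S at 110 µM / Times: 1 h reaction at 25 °C, ATP-initiated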
VIM-2 inh – blocks Pseudomonas aeruginosa VIM-2 metallo-beta-lactamase. 0.89% of 290,000 active. purified VIM-2, nitrocefin hydrolysis, epi-absorbance fluorescence. inhibition, % at 5.6 µM;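 active = inhibition above the mean of all tested compounds plus 3 SD, cutoff set per screening run, cut at about 7.5% in these data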;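 also: red hydrolysis product quenches plate fluorescence so inhibitors raise well fluorescence; 0% = enzyme with DMSO and 100% = DMSO without enzyme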
IMP-1 inh – inhibitors of Pseudomonas aeruginosa IMP-1 metallo-beta-lactamase | AID 1556 | purified IMP-1, nitrocefin hydrolysis, epi-absorbance fluorescence | 0.45% of 290,000 active | inhibition, % at 5.6 µM;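 active = inhibition above the mean plus 3 SD of all compounds in the same screening run, cut at about 4.5% in these data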;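 also: 0% = IMP-1 with DMSO and 100% = DMSO wells lacking enzyme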
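System: purified IMP-1; amount: IMP-1 0.2 nM before substrate addition; compound: single dose, 5.6 µM; times: 25 °C, 15 min preincubation, 25 min reaction; signal: Epi-absorbance via hydrolysed-nitrocefin quenching of white-plate fluorescence, 480/530 nm, EDTA stop; benchmarks: DMSO with and without IMP-1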
PHOSPHO1 block – inhibitors of human PHOSPHO1 phosphatase; 1.1% of 290,000 active; inhibition, % at 13.3 µM; recombinant PHOSPHO1, absorbance phosphatase assay; AID 1565; Q8TCT1; in the data active = inhibition above about 60%
Target sequence (Q8TCT1 whole entry, looked up): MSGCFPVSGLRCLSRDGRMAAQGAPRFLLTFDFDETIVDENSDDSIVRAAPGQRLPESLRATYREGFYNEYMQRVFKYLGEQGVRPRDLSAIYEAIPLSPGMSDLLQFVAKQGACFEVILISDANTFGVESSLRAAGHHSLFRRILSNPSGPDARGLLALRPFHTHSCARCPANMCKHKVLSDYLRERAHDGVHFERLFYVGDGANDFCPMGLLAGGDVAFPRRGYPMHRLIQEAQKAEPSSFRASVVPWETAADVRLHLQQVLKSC
SUMO HTRF inh – inhibitors of human SUMOylation (UBC9); P63279; HTRF SUMOylation assay, SAE1/SAE2 + UBC9, in vitro; inhibition, % at 35 µM; 0.36% of 290,000 active; AID 2006; in the data active = inhibition above about 50%, passing the limit was not always enough
Target sequence (P63279 whole entry, looked up): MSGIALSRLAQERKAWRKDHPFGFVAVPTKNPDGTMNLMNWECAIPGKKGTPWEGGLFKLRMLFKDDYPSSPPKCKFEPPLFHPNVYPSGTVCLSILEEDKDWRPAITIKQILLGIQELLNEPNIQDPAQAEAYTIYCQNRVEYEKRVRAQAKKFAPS
Starred values were filed as active, the others as inactive; . = no result shown. Rows were chosen to be rich in hits. Some 3.1% of all compounds tested hit in one or more screens of this group.

SMILES | HCV core dimer | HCV NS3 hel inh | VIM-2 inh | IMP-1 inh | PHOSPHO1 block | SUMO HTRF inh
COc1ccccc1-n1cnnc1SCC(=O)c1cc(C)n(Cc2cccs2)c1C | 5.1 | -11.3 | -0.2 | 4.1 | 63.4* | 8.7
CCc1cc(=O)oc2cc(OCC(=O)NCCCN3CCCC3=O)c(Cl)cc12 | 4.0 | -1.0 | 0.3 | -1.9 | 29.0 | 4.8
COc1ccc(S(=O)(=O)N2CCOCC2)cc1NC(=O)Cc1ccccc1Cl | 3.9 | -5.8 | -1.1 | -4.0 | -8.1 | 0.9
c1cc2c3c(cccc3c1)NC1(CCCCCC1)N2 | 51.7* | -8.5 | -2.8 | -2.4 | 21.5 | 37.6
CCn1c(=O)n(CC)c2cc(N3CCCC3)c(NC(=O)c3cc(Cl)ccc3OC)cc21 | 4.0 | -5.6 | 0.3 | -0.6 | 3.9 | -19.3
COc1ccc(S(=O)(=O)N2CCOCC2)cc1NC(=O)Cc1coc2cc(C)c(C)cc12 | 15.4 | -14.4 | -1.2 | 70.5* | 9.8 | -4.7
c1cc2c(cc1C1=NNC(=NC3CC3)SC1)OCCO2 | -2.0 | -8.2 | -6.4 | -1.2 | 21.0 | 18.1
Cc1ccc(-c2nnc(N3CCCCC3)c3ccccc23)cc1 | 4.7 | -1.8 | 1.6 | -1.8 | 20.0 | 15.4
CCOC(=O)c1ccc(NC(=O)CN2CCN(C(=O)c3ccco3)CC2)cc1 | -4.3 | 4.0 | -4.5 | -4.1 | 75.0* | 18.8
CCN(CC)S(=O)(=O)c1cccc(-c2n[nH]c(=S)n2/N=C/c2ccc(Br)cc2)c1 | 15.2 | -2.5 | -2.4 | -5.9 | 69.5* | 4.8
Cc1cc(C(=O)CSc2nc(N)cc(N)n2)c(C)n1C1CC1 | 19.2 | 11.4 | 2.6 | 0.6 | -14.8 | 50.8*
COc1ccc(C2=CC(=O)CC(c3ccccc3)C2)cc1 (stereo unspecified) | 11.7 | -11.4 | 1.5 | -2.3 | 12.6 | -9.3
CCc1ccc2c(c1)C(NC(C)=O)C(=O)N2CCN1CCOCC1 (stereo unspecified) | -2.4 | -3.0 | -1.9 | -1.4 | 22.9 | 60.5*
COc1ccc(-c2nc3scc(-c4ccc(OC)c(OC)c4)c3c(=O)o2)cc1 | 3.4 | 5.4 | -0.2 | 5.0* | -4.1 | 26.0
COc1ccc2[nH]c(=O)c3c(c2c1)OC(C)(C)C=C3 | -11.1 | -4.0 | -1.5 | 39.2* | 13.7 | 2.8
CC1CCCC(NC(=O)COC(=O)/C=C/c2ccc(S(=O)(=O)N3CCOCC3)cc2)C1C (stereo unspecified) | 3.5 | 16.1 | -0.4 | -1.8 | 34.3 | 14.8
O=C(c1ccco1)N1CCN(C2CC(=O)N(c3ccc(F)c(Cl)c3)C2=O)CC1 (stereo unspecified) | -3.2 | -5.0 | -0.6 | -1.0 | 44.9 | 6.4
CCCCn1c(N)c(N(CCOC)C(=O)c2ccc(-c3ccc(C(C)=O)cc3)o2)c(=O)[nH]c1=O | -1.2 | . | . | . | . | .
CC(OC(=O)CNC(=O)COc1ccccc1)C(=O)N(C)Cc1ccccc1 (stereo unspecified) | -1.9 | . | . | . | . | .
COc1ccc(OC)c(C(=O)N2CCC(n3nccc3NC(=O)CC(C)C)CC2)c1 | -5.0 | 14.8 | 0.2 | 0.1 | 48.8 | -0.1
CCOC(=O)c1c(-c2ccc(C)o2)csc1NC(=O)COC(=O)c1ccc(NC(N)=O)cc1 | 49.0* | -10.6 | -2.0 | -0.1 | 12.1 | -23.5
CC(=O)Nc1ccc(S(=O)(=O)NNC(=S)NCc2ccco2)cc1 | 6.8 | 0.2 | -5.0 | -2.8 | 36.6 | 2.0
Cc1[nH]n(-c2ccccc2)c(=O)c1C=Nc1cccc2cccnc12 | -13.2 | -5.7 | 0.7 | 0.3 | -16.9 | 34.7
CCN1CCN(C2=C(NS(=O)(=O)c3ccc(NC(C)=O)cc3)C(=O)c3ccccc3C2=O)CC1 | -34.3 | 0.5 | 2.3 | -1.8 | 34.4 | 32.9
CCN(CC)S(=O)(=O)c1cccc(-c2n[nH]c(=S)n2/N=C/c2ccc(OC)cc2)c1 | 15.8 | -0.2 | -3.4 | -4.2 | 83.3* | -9.0
SMILES | HCV core dimer | HCV NS3 hel inh | VIM-2 inh | IMP-1 inh | PHOSPHO1 block | SUMO HTRF inh
CCOc1ccc(CCNC(=O)COC(=O)c2nc(Cl)ccc2Cl)cc1OCC | 5.4 | . | . | . | . | .
CCCCNC(=O)c1ccc2nc(-c3ccco3)c(-c3ccco3)nc2c1 | 49.7* | 19.8 | -3.6 | -1.9 | -9.0 | 29.9
CCN(CC)c1ccc(/C=N/n2c(C)nc3ccccc3c2=O)cc1 | -8.3 | 1.2 | -2.9 | -2.8 | 31.3 | 19.8
Cc1ccc(C)c(NC(=S)NCCc2ccc(F)cc2)c1 | 11.9 | 7.1 | -2.3 | 19.7* | -6.4 | -9.0
Oc1ccccc1-c1n[nH]c(=S)n1Cc1ccco1 | -0.6 | -0.3 | 4.4 | -0.2 | 94.5* | 14.1
Cc1cc(C)c2sc(N(CCCN(C)C)C(=O)c3ccc(S(=O)(=O)N4CCc5ccccc5C4)cc3)nc2c1 | -8.2 | . | . | . | . | .
CCCc1cc(SCC(=O)Nc2c(C)n(C)n(-c3ccccc3)c2=O)n2c(nc3ccccc32)c1C#N | 12.0 | 14.4 | 4.3 | 2.0 | 99.8* | -16.8
O=C(COC(=O)/C=C/c1ccc([N+](=O)[O-])cc1)NCC1CCCO1 (stereo unspecified) | -1.6 | -8.8 | -0.7 | 0.0 | -2.8 | 5.7
O=C(CSc1nnnn1-c1ccc(F)cc1)Nc1nc2ccccc2s1 | 9.7 | 2.4 | -2.2 | 4.7* | 29.8 | 5.9
O=C(Cn1ncc2c([nH]c3ccccc32)c1=O)Nc1cccnc1 | 3.9 | 9.4 | -1.5 | -0.4 | 18.1 | 14.3
CCOC(=O)c1ccc(NC(=O)CSc2nc(C)cc(=O)[nH]2)cc1 | 63.4* | 16.7 | -0.4 | -2.4 | 18.2 | 27.5
CCN(c1ccc2c(c1)OCO2)S(=O)(=O)c1cc(Br)cc2c1N(C(C)=O)CC2 | 11.1 | 2.2 | -2.6 | 7.4* | 22.4 | 21.1
CC1CCCN(C2=C(NS(=O)(=O)c3ccc(Br)cc3)C(=O)c3ccccc3C2=O)C1 (stereo unspecified) | -3.0 | 1.0 | 10.6* | 1.4 | 12.3 | 55.1
COc1ccc(NC(=O)Nc2nnc(-c3ccccc3SCc3ccccc3)s2)cc1 | 1.5 | 1.7 | -1.0 | -3.2 | 9.1 | 10.9
CCc1nc2ccccc2n1CCc1ccccc1 | 2.2 | 2.4 | 2.1 | -1.2 | -5.3 | 3.6
CCOC(=O)c1cnc2c(Cl)c(Cl)ccc2c1NCCN1CCOCC1 | 5.6 | -1.4 | 7.7* | -1.7 | 47.9 | 21.1
C=CCN1C(=O)c2cccc3c(N4CCCCC4)ccc(c23)C1=O | 7.8 | -2.9 | -0.6 | 0.4 | -9.9 | 15.8
Cc1nn(-c2ccccc2)c(Cl)c1/C=C1\SC(=S)N(CCCCCC(=O)O)C1=O | 20.3 | 23.1 | -1.1 | -0.7 | 6.2 | 38.8
CCOC(=O)C1CCCN(C2=C(NS(=O)(=O)c3ccc(Br)cc3)C(=O)c3ccccc3C2=O)C1 (stereo unspecified) | 5.3 | 2.1 | 8.2* | 0.7 | 23.5 | 33.9
CCOc1ccc(NC(=O)NC2(C(=O)NCc3ccco3)CCCCC2)cc1 | -2.3 | 2.3 | -1.9 | -3.8 | 30.4 | -13.1
